Consider four compounds from ChEMBL document CHEMBL1138477, “8-(4-Methoxyphenyl)pyrazolo[1,5-a]-1,3,5-triazines: selective and centrally active corticotropin-releasing factor receptor-1 (CRF1) antagonists” (J Med Chem, 2009).

In data set [1] the test system is Canis familiaris. In words: Hepatic blood flow in iv dosed Beagle dog. The class given is ADME, organism-based, Canis lupus familiaris, Liver. The settings on record: in vivo.
The target in data set [2] is D(2) dopamine receptor (Homo sapiens, UniProt P14416). Description: Binding affinity to dopamine D2 receptor.
D(2) dopamine receptor, sequence (P14416 whole entry): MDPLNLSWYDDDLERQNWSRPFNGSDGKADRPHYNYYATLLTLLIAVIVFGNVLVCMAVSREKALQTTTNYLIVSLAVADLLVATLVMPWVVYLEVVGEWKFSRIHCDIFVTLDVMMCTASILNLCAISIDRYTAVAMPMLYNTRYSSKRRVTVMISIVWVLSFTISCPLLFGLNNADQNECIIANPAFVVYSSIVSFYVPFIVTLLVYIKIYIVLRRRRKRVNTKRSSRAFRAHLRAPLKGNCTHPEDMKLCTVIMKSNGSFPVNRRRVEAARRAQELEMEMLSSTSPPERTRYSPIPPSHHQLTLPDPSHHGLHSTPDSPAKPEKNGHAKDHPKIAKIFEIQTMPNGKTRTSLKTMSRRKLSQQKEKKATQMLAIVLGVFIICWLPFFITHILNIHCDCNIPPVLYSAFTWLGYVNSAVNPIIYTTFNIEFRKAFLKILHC
Data set [3] addresses T1, Alpha-1A adrenergic receptor (Homo sapiens, UniProt P35348).
T1 sequence (P35348 whole entry): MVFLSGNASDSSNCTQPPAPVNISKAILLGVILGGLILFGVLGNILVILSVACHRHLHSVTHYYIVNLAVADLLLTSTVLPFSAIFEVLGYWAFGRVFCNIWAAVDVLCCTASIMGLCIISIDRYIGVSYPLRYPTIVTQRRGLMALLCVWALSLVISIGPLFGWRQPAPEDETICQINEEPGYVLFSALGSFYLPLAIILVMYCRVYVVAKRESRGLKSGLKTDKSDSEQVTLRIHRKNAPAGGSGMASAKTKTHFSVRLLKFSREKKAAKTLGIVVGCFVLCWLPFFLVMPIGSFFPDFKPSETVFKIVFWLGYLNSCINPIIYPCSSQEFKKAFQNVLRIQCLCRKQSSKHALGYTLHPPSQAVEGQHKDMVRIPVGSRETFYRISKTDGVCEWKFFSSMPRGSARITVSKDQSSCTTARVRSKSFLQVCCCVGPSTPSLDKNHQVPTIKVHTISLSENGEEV
In words: Binding affinity to adrenergic Alpha-1A receptor.

The nature of data set [4]: Binding affinity to serotonin receptor.
Data set [5] concerns the target T2, Corticotropin-releasing factor-binding protein (Homo sapiens, UniProt P24387).
T2 sequence (P24387 whole entry): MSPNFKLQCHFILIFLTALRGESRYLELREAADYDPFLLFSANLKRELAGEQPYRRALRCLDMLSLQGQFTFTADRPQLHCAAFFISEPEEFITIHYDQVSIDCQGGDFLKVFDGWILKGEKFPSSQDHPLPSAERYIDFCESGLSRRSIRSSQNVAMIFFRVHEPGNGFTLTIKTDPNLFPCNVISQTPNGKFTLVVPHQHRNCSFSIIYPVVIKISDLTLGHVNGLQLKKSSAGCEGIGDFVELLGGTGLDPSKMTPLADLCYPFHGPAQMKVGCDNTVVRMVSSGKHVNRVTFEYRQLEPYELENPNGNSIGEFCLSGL
In words: Binding affinity to human recombinant CRF binding protein.

For data set [6], the target named is T3, Corticotropin-releasing factor receptor 1 (Rattus norvegicus, UniProt P35353).
T3 sequence (P35353 whole entry): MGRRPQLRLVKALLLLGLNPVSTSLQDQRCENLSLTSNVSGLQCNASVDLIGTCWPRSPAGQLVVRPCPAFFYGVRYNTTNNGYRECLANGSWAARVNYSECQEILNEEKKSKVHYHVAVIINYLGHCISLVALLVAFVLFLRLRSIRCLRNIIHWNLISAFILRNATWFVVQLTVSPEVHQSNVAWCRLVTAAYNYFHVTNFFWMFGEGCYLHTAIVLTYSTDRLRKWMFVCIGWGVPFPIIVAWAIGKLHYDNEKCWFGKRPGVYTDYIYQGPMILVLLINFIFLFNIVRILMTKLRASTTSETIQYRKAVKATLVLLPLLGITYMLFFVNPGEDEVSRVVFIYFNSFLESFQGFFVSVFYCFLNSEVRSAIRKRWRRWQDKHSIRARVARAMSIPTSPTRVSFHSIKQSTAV
Description: Displacement of [125I]Tyr0-ovine CRF from CRF1 receptor in rat cortical membrane by gamma counting. Format: cell membranes. In outline:
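Inhibition of 125I-Tyr0-ovine-CRF binding to rat cortical membranes measured across dilutions of test drug; IC50 derived by iterative curve fitting.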

Data set [7] concerns the target T4, Corticotropin-releasing factor receptor 1 (Rattus norvegicus) (UniProt P35353).
T4 sequence (whole entry): T3 sequence (P35353 whole entry)
Description: Agonist activity at CRF1 receptor in rat brain homogenates assessed as CRF-stimulted cAMP production. The class given is functional, tissue-based. In general terms: cAMP levels reflect the balance of adenylyl cyclase and phosphodiesterase activity.

Data set [8] concerns the target T5, Corticotropin-releasing factor receptor 2 (Homo sapiens, UniProt Q13324).
T5 sequence (Q13324 whole entry): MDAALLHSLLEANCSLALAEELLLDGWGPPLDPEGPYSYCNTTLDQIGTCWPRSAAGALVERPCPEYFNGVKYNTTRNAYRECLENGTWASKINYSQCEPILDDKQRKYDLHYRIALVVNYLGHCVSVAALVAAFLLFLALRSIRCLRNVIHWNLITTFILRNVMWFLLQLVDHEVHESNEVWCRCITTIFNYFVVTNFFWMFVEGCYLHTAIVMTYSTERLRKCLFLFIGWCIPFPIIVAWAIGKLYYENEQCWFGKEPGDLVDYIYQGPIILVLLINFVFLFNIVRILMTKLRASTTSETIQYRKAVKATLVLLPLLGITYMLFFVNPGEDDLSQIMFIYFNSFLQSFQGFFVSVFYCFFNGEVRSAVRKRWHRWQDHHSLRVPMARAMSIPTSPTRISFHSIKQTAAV
Description: Binding affinity to human CRF2alpha receptor.

Data set [9] has as its target T6, Corticotropin-releasing factor receptor 2 (Homo sapiens) (UniProt Q13324).
T6 sequence (whole entry): T5 sequence (Q13324 whole entry)
In words: Antagonist activity at human cloned CRF2alpha receptor expressed in HEK293 cells. The class given is functional, cell-based.

Data set [10] can be described thus: Binding affinity to N-type calcium channel.
Data set [11] has as its target T6, Corticotropin-releasing factor receptor 2 (Homo sapiens). In words: Agonist activity at human cloned CRF2alpha receptor expressed in HEK293 cells. Format: functional, cell-based.
Data set [12] deals with Canis familiaris. Description: Ex vivo displacement of [125I]Tyr0-ovine CRF from CRF1 receptor in dog at 5 mg/kg, po measured in plasma after 2 hrs. Format: functional. The following applies: Canis lupus familiaris. In outline: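 Beagle dogs given 5 mg/kg po (free base), in Labrafil or Tween-80/0.5% methylcellulose 1:99; plasma drawn 2 and 10 h postdose, diluted 10-fold in binding buffer, and tested for inhibition of 125I-Tyr0-ovine-CRF binding to rat receptors; mean ± SD, n = 3.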
In general terms: Loss of bound radioactivity is the signal in a displacement assay; it reports binding, not function.

Data set [13] concerns the target T7, Alpha-2C adrenergic receptor (Homo sapiens, UniProt P18825).
T7 sequence (P18825 whole entry): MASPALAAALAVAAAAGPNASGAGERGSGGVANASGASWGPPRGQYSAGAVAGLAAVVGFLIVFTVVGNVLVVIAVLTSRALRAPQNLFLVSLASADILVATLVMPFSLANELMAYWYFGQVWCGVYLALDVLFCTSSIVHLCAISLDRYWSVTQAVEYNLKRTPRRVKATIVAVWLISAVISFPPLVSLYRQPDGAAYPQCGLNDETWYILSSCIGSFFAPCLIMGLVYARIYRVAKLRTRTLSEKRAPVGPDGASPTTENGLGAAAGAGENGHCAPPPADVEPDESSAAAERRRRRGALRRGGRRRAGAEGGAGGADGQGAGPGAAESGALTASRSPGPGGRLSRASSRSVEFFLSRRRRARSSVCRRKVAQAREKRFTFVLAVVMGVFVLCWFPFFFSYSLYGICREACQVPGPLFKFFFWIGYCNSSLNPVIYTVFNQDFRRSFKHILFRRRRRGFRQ
Description: Binding affinity to adrenergic alpha2c receptor.

Calls of active or inactive are those of the source. The rule behind the calls is not given here.

Usually IC50 stands for the concentration that gives 50% inhibition. One may read the inhibition in vivo as the drop in the measured response relative to a control, in per cent. Higher therefore signals a response far below the control. For the compound `CC[C@@H](C)Nc1nc(C)nc2c(-c3c(C)cc(OC)cc3OC)c(C)nn12`, the QH in data set [1] came to 31 mL/min/kg. Moreover, the IC50 was over 1000 nM in [2]; over 1000 nM in [3]; over 1000 nM in data set [4]; over 1000 nM in [5]; 4.4 nM in data set [6]; over 1000 nM in data set [8]. Further, the half-maximal inhibitory concentration (IC50) in data set [10] and in data set [13] was over 1000 nM throughout. The result in data set [7], in data set [9] and in [11] was inactive. The same compound had an inhibition in vivo at 5 mg/kg in [12] of 72%.
Consider `COCCN(CCOC)c1nc(C)nc2c(-c3ccc(OC)cc3C)c(C)nn12`, for which, in [1], the QH was 31 mL/min/kg. Moreover, the IC50 in data set [2] is over 1000 nM; in data set [3], over 1000 nM; in data set [4], over 1000 nM; in data set [5], over 1000 nM; in [6] it was 4.2 nM; in data set [8] it was over 1000 nM. In addition, the IC50 in data set [10] and in [13] was over 1000 nM throughout. For the same compound, the result in data set [7], in [9] and in [11] was inactive. This compound returned an inhibition in vivo at 5 mg/kg in data set [12] of 75%.
In [1], `COCCN(CCOC)c1nc(C)nc2c(-c3cc(C)c(OC)cc3C)c(C)nn12` came in with a QH of 31 mL/min/kg. Moreover, the IC50 in data set [2] is over 1000 nM; in data set [3], over 1000 nM; in data set [4] it was over 1000 nM; in data set [5], over 1000 nM; in data set [6], 1.98 nM; in data set [8], over 1000 nM. Moreover, the half-inhibitory concentration (IC50) in data set [10] and in data set [13] was over 1000 nM each time. Further, the result in data set [7], in [9] and in [11] was inactive. The inhibition in vivo at 5 mg/kg in [12] came out at 84%.
Take `CCC(CC)Nc1nc(C)nc2c(-c3cc(F)c(OC)cc3Cl)c(C)nn12`: the IC50 in data set [2] is over 1000 nM; in [3] it was over 1000 nM; in data set [4], over 1000 nM; in [5] it was over 1000 nM; in [6], 1 nM; in data set [8] it was over 1000 nM. Besides, the IC50 in data set [10] and in [13] was over 1000 nM throughout. Also, the outcome in [7], in data set [9] and in data set [11] was inactive. In data set [12], at 5 mg/kg the inhibition in vivo was 97%.
